{
  "source": "ChEMBL document CHEMBL3808340",
  "about": "“Development of Novel 1,2,3,4-Tetrahydroquinoline Scaffolds as Potent NF-κB Inhibitors and Cytotoxic Agents” (ACS Med Chem Lett, 2016)",
  "key": {"[1]": {"test_system": "NCI-H23", "assay": "Cytotoxicity against human NCI-H23 cells after 72 hrs by sulforhodamine B assay", "assay_type": "functional", "settings": "NCI-H23, 72 h", "outline": "(§1)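 Sulforhodamine B staining following the NCI (USA) protocol was used to estimate cell number indirectly in six human cancer lines. GI50 is the concentration giving a 50% decrease in net cell growth, reported as the mean of three experiments.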"}, "[2]": {"test_system": "RAW264.7", "assay": "Inhibition of LPS-induced NFkappaB (unknown origin) transcriptional activity expressed in mouse RAW264.7 cells at 100 uM incubated for 16 hrs by SEAP based reporter gene assay relative to control", "assay_type": "cell-based"}, "[3]": {"test_system": "ACHN", "assay": "Cytotoxicity against human ACHN cells after 72 hrs by sulforhodamine B assay", "assay_type": "functional", "outline": "as §1"}, "[4]": {"test_system": "MDA-MB-231", "assay": "Cytotoxicity against human MDA-MB-231 cells after 72 hrs by sulforhodamine B assay", "assay_type": "functional", "settings": "MDA-MB-231, 72 h", "outline": "as §1"}, "[5]": {"assay": "Inhibition of LPS-induced NFkappaB (unknown origin) transcriptional activity expressed in mouse RAW264.7 cells incubated for 16 hrs by SEAP based reporter gene assay", "assay_type": "cell-based", "settings": "RAW264.7, 16 h"}, "[6]": {"assay": "Cytotoxicity against human NUGC3 cells after 72 hrs by sulforhodamine B assay", "assay_type": "functional", "settings": "NUGC-3, 72 h", "outline": "as §1"}, "[7]": {"assay": "Cytotoxicity against human PC3 cells after 72 hrs by sulforhodamine B assay", "assay_type": "functional", "settings": "PC-3, 72 h", "outline": "as §1"}, "[8]": {"species": "Homo sapiens", "assay": "Potency index, ratio of KL-1156 IC50 to compound IC50 for LPS-induced NFkappaB (unknown origin) transcriptional activity expressed in mouse RAW264.7 cells", "assay_type": "cell-based"}, "[9]": {"assay": "Cytotoxicity against human HCT15 cells after 72 hrs by sulforhodamine B assay", "assay_type": "functional", "settings": "HCT-15, 72 h", "outline": "as §1"}, "[10]": {"species": "Homo sapiens", "assay": "Potency index, ratio of PDTC IC50 to compound IC50 for LPS-induced NFkappaB (unknown origin) transcriptional activity expressed in mouse RAW264.7 cells", "assay_type": "cell-based"}},
  "data": [
    {"smiles": "O=C(Nc1ccccc1C(F)(F)F)C1CCc2ccccc2N1C(=O)c1ccc(Cl)cc1", "note": "(stereo not given)", "values": [
      {"measurement": "GI50", "setting": "[1]", "value": 0.307, "unit": "µM"},
      {"measurement": "inhibition", "setting": "[2]", "value": 92, "unit": "%"},
      {"measurement": "GI50", "setting": "[3]", "value": 0.824, "unit": "µM"},
      {"measurement": "GI50", "setting": "[4]", "value": 0.533, "unit": "µM"},
      {"measurement": "IC50", "setting": "[5]", "value": 2.7, "unit": "µM"},
      {"measurement": "GI50", "setting": "[6]", "value": 0.551, "unit": "µM"},
      {"measurement": "GI50", "setting": "[7]", "value": 0.786, "unit": "µM"},
      {"measurement": "Ratio IC50", "setting": "[8]", "value": 19},
      {"measurement": "GI50", "setting": "[9]", "value": 0.839, "unit": "µM"},
      {"measurement": "Ratio IC50", "setting": "[10]", "value": 13}
    ]}
  ]
}
